Results: ChEMBL document CHEMBL3286094, “Synthesis and biological evaluation of novel bisbenzimidazoles as Escherichia coli topoisomerase IA inhibitors and potential antibacterial agents” (J Med Chem, 2014)
≈ marks a conversion by molar mass, not a printed value. Calls of active or inactive are those of the source. No cut-off for these calls is given here.

Legend:
Escherichia coli [1] = assay: Antibacterial activity against ampicillin/ciprofloxacin/gentamicin/tetracycline-resistant Escherichia coli 555 assessed as growth inhibition after 18 to 24 hrs by broth microdilution method; assay type: functional
Escherichia coli [2] = assay: Bactericidal activity against ciprofloxacin-resistant Escherichia coli 72 by agar plating method; assay type: functional
Escherichia coli [3] = assay: Bactericidal activity against ampicillin/kanamycin/trimethoprim/tetracyclin/ciprofloxacin/nalidixic acid-resistant Escherichia coli 81 by agar plating method; assay type: functional
Escherichia coli [4] = assay: Bactericidal activity against chloramphenicol/ampicillin/kanamycin/trimethoprim/ciprofloxacin/nalidixic acid-resistant Escherichia coli 132 by agar plating method; assay type: functional
Escherichia coli [5] = assay: Bactericidal activity against ampicillin/chloramphenicol/ciprofloxacin/gentamicin/tetracycline-resistant Escherichia coli 401 by agar plating method; assay type: functional
Escherichia coli [6] = assay: Bactericidal activity against ampicillin/ciprofloxacin/gentamicin/tetracycline-resistant Escherichia coli 555 by agar plating method; assay type: functional
[7] = Inhibition of Escherichia coli DNA topoisomerase-1A using supercoiled pHOT1 plasmid DNA as substrate assessed as inhibition of DNA relaxation after 30 mins by agarose gel electrophoresis
Outline: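 Supercoiled plasmid DNA incubated with E. coli Topo IA in the presence of compound at […]. Relaxation products were resolved by electrophoresis on 1% agarose gel.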

Escherichia coli [8] = assay: Inhibition of Escherichia coli DNA gyrase using relaxed pHOT1 plasmid DNA as substrate assessed as inhibition of DNA supercoiling up to 100 uM after 30 mins by agarose gel electrophoresis
Homo sapiens = organism: Homo sapiens; assay: Inhibition of human DNA topoisomerase-1B using supercoiled pHOT1 plasmid DNA as substrate assessed as inhibition of DNA relaxation at 100 uM after 30 mins by agarose gel electrophoresis
Escherichia coli [9] = assay: Antibacterial activity against Escherichia coli ATCC 25922 assessed as growth inhibition after 18 to 24 hrs by broth microdilution method; assay type: functional
Escherichia coli [10] = assay: Antibacterial activity against ciprofloxacin-resistant Escherichia coli 72 assessed as growth inhibition after 18 to 24 hrs by broth microdilution method; assay type: functional
Escherichia coli [11] = assay: Antibacterial activity against ampicillin/trimethoprim/nalidixic acid-resistant Escherichia coli 118 assessed as growth inhibition after 18 to 24 hrs by broth microdilution method; assay type: functional
Escherichia coli [12] = assay: Antibacterial activity against chloroamphenicol/ampicillin/kanamycin/trimethoprim/ciprofloxacin/nalidixic acid-resistant Escherichia coli 85 assessed as growth inhibition after 18 to 24 hrs by broth microdilution method; assay type: functional
Escherichia coli [13] = assay: Antibacterial activity against gentamicin/kanamycin/tetracycline/nalidixic acid-resistant Escherichia coli 360 assessed as growth inhibition after 18 to 24 hrs by broth microdilution method; assay type: functional
Escherichia coli [14] = assay: Antibacterial activity against ampicillin/tetracycline/gentamicin-resistant Escherichia coli 451 assessed as growth inhibition after 18 to 24 hrs by broth microdilution method; assay type: functional
Escherichia coli [15] = assay: Antibacterial activity against chloramphenicol/ampicillin/trimethoprim/ciprofloxacin/nalidixic acid-resistant Escherichia coli 59 assessed as growth inhibition after 18 to 24 hrs by broth microdilution method; assay type: functional
Escherichia coli [16] = assay: Antibacterial activity against ampicillin/kanamycin/trimethoprim/tetracyclin/ciprofloxacin/nalidixic acid-resistant Escherichia coli 81 assessed as growth inhibition after 18 to 24 hrs by broth microdilution method; assay type: functional
Escherichia coli [17] = assay: Antibacterial activity against chloramphenicol/ampicillin/kanamycin/trimethoprim/ciprofloxacin/nalidixic acid-resistant Escherichia coli 132 assessed as growth inhibition after 18 to 24 hrs by broth microdilution method; assay type: functional
Escherichia coli [18] = assay: Antibacterial activity against chloramphenicol/ampicillin/kanamycin/trimethoprim/ciprofloxacin/nalidixic acid-resistant Escherichia coli 151 assessed as growth inhibition after 18 to 24 hrs by broth microdilution method; assay type: functional
Escherichia coli [19] = assay: Antibacterial activity against ampicillin/chloramphenicol/ciprofloxacin/gentamicin/tetracycline-resistant Escherichia coli 401 assessed as growth inhibition after 18 to 24 hrs by broth microdilution method; assay type: functional
Escherichia coli [20] = assay: Bactericidal activity against multidrug-resistant Escherichia coli IS 54 isolated from water source by agar plating method; conditions: IS 54, Water
Escherichia coli [21] = assay: Bactericidal activity against ampicillin/tetracycline/piperacillin-resistant Escherichia coli WB31 isolated from water source by agar plating method
Escherichia coli [22] = assay: Bactericidal activity against ampicillin/trimethoprim/piperacillin-resistant Escherichia coli MKNJ isolated from water source by agar plating method
Escherichia coli [23] = assay: Bactericidal activity against ampicillin/chloramphenicol/tetracycline/trimethoprim/ciprofloxacin-resistant Escherichia coli KK45 isolated from water source by agar plating method
Escherichia coli [24] = assay: Antibacterial activity against multidrug-resistant Escherichia coli IS 54 isolated from water source assessed as growth inhibition after 18 to 24 hrs by broth microdilution method; conditions: IS 54, Water
Escherichia coli [25] = assay: Antibacterial activity against ampicillin/tetracycline-resistant Escherichia coli IP18 isolated from water source assessed as growth inhibition after 18 to 24 hrs by broth microdilution method
Escherichia coli [26] = assay: Antibacterial activity against tetracycline/trimethoprim-resistant Escherichia coli IST isolated from water source assessed as growth inhibition after 18 to 24 hrs by broth microdilution method
Escherichia coli [27] = assay: Bactericidal activity against cefazolinl/ampicillin/piperacillin/cefuroxime/cefepime/cefotaxime/tetracycline/ciprofloxacin-resistant Escherichia coli NG3 isolated from water source by agar plating method
Escherichia coli [28] = assay: Bactericidal activity against cefazolinl/ampicillin/piperacillin/cefuroxime/cefepime/cefotaxime/tetracycline/trimethoprim-resistant Escherichia coli KK16 isolated from water source by agar plating method
Escherichia coli [29] = assay: Antibacterial activity against ampicillin/tetracycline/piperacillin-resistant Escherichia coli WB31 isolated from water source assessed as growth inhibition after 18 to 24 hrs by broth microdilution method
Escherichia coli [30] = assay: Antibacterial activity against ampicillin/trimethoprim/piperacillin-resistant Escherichia coli MKNJ isolated from water source assessed as growth inhibition after 18 to 24 hrs by broth microdilution method
Escherichia coli [31] = assay: Antibacterial activity against ampicillin/trimethoprim/cefazolinl/piperacillin/cefuroxime/cefoxitine/cefepime/cefotaxime-resistant Escherichia coli KP21 isolated from water source assessed as growth inhibition after 18 to 24 hrs by broth microdilution method
Escherichia coli [32] = assay: Antibacterial activity against cefazolinl/ampicillin/piperacillin/cefuroxime/cefepime/cefotaxime/tetracycline/trimethoprim-resistant Escherichia coli KK16 isolated from water source assessed as growth inhibition after 18 to 24 hrs by broth microdilution method

COc1ccc(-c2nc3ccc(-c4nc5ccc(N6CCN(c7ncccn7)CC6)cc5[nH]4)cc3[nH]2)cc1OC
MIC50 (Escherichia coli [1]): 32 µg/mL (≈ 60.1 µM) | MIC90 (Escherichia coli [1]): 59.4 µg/mL (≈ 112 µM) | MBC (Escherichia coli [2]): 32 µg/mL (≈ 60.1 µM) | MBC (Escherichia coli [3]): 32 µg/mL (≈ 60.1 µM) | MBC (Escherichia coli [4]): 128 µg/mL (≈ 240 µM) | MBC (Escherichia coli [5]): 32 µg/mL (≈ 60.1 µM) | MBC (Escherichia coli [6]): 64 µg/mL (≈ 120 µM) | IC50 [7]: 6.2 µM | inhibition (Escherichia coli [8]): inactive | inhibition (Homo sapiens): Active | MIC50 (Escherichia coli [9]): 32 µg/mL (≈ 60.1 µM) | MIC90 (Escherichia coli [9]): 49 µg/mL (≈ 92 µM) | MIC50 (Escherichia coli [10]): 16 µg/mL (≈ 30 µM) | MIC90 (Escherichia coli [10]): 30.1 µg/mL (≈ 56.5 µM) | MIC50 (Escherichia coli [11]): 4 µg/mL (≈ 7.51 µM) | MIC90 (Escherichia coli [11]): 7.4 µg/mL (≈ 13.9 µM) | MIC50 (Escherichia coli [12]): 32 µg/mL (≈ 60.1 µM) | MIC90 (Escherichia coli [12]): 55.8 µg/mL (≈ 105 µM) | MIC50 (Escherichia coli [13]): > 128 µg/mL | MIC50 (Escherichia coli [14]): 16 µg/mL (≈ 30 µM) | MIC90 (Escherichia coli [14]): 28.8 µg/mL (≈ 54.1 µM) | MIC50 (Escherichia coli [15]): 16 µg/mL (≈ 30 µM) | MIC90 (Escherichia coli [15]): 30.2 µg/mL (≈ 56.7 µM) | MIC50 (Escherichia coli [16]): 16 µg/mL (≈ 30 µM) | MIC90 (Escherichia coli [16]): 29.7 µg/mL (≈ 55.8 µM) | MIC50 (Escherichia coli [17]): 64 µg/mL (≈ 120 µM) | MIC90 (Escherichia coli [17]): 122 µg/mL (≈ 229 µM) | MIC50 (Escherichia coli [18]): 16 µg/mL (≈ 30 µM) | MIC90 (Escherichia coli [18]): 30.4 µg/mL (≈ 57.1 µM) | MIC50 (Escherichia coli [19]): 16 µg/mL (≈ 30 µM) | MIC90 (Escherichia coli [19]): 29 µg/mL (≈ 54.4 µM) | MBC (Escherichia coli [20]): 64 µg/mL (≈ 120 µM) | MBC (Escherichia coli [21]): 32 µg/mL (≈ 60.1 µM) | MBC (Escherichia coli [22]): 64 µg/mL (≈ 120 µM) | MBC (Escherichia coli [23]): 32 µg/mL (≈ 60.1 µM) | MIC50 (Escherichia coli [24]): 32 µg/mL (≈ 60.1 µM) | MIC90 (Escherichia coli [24]): 61.6 µg/mL (≈ 116 µM) | MIC50 (Escherichia coli [25]): 16 µg/mL (≈ 30 µM) | MIC90 (Escherichia coli [25]): 30.8 µg/mL (≈ 57.8 µM) | MIC50 (Escherichia coli [26]): 16 µg/mL (≈ 30 µM) | MIC90 (Escherichia coli [26]): 30.8 µg/mL (≈ 57.8 µM) | MBC (Escherichia coli [27]): 32 µg/mL (≈ 60.1 µM) | MBC (Escherichia coli [28]): 32 µg/mL (≈ 60.1 µM) | MIC50 (Escherichia coli [29]): 16 µg/mL (≈ 30 µM) | MIC90 (Escherichia coli [29]): 30.2 µg/mL (≈ 56.7 µM) | MIC50 (Escherichia coli [30]): 32 µg/mL (≈ 60.1 µM) | MIC90 (Escherichia coli [30]): 61.4 µg/mL (≈ 115 µM) | MIC50 (Escherichia coli [31]): 32 µg/mL (≈ 60.1 µM) | MIC90 (Escherichia coli [31]): 60.5 µg/mL (≈ 114 µM) | MIC50 (Escherichia coli [32]): 16 µg/mL (≈ 30 µM) | MIC90 (Escherichia coli [32]): 30.4 µg/mL (≈ 57.1 µM)

CCOc1ccc(-c2nc3ccc(-c4nc5ccc(N6CCN(CCN(C)C)CC6)cc5[nH]4)cc3[nH]2)cc1
MIC50 (Escherichia coli [1]): 32 µg/mL (≈ 62.8 µM) | MIC90 (Escherichia coli [1]): 60.4 µg/mL (≈ 119 µM) | MBC (Escherichia coli [2]): 64 µg/mL (≈ 126 µM) | MBC (Escherichia coli [3]): 64 µg/mL (≈ 126 µM) | MBC (Escherichia coli [4]): 128 µg/mL (≈ 251 µM) | MBC (Escherichia coli [5]): 32 µg/mL (≈ 62.8 µM) | MBC (Escherichia coli [6]): 64 µg/mL (≈ 126 µM) | IC50 [7]: 9.4 µM | inhibition (Escherichia coli [8]): inactive | inhibition (Homo sapiens): inactive | MIC50 (Escherichia coli [9]): 8 µg/mL (≈ 15.7 µM) | MIC90 (Escherichia coli [9]): 26.6 µg/mL (≈ 52.2 µM) | MIC50 (Escherichia coli [10]): 32 µg/mL (≈ 62.8 µM) | MIC90 (Escherichia coli [10]): 57.2 µg/mL (≈ 112 µM) | MIC50 (Escherichia coli [11]): 8 µg/mL (≈ 15.7 µM) | MIC90 (Escherichia coli [11]): 15.2 µg/mL (≈ 29.8 µM) | MIC50 (Escherichia coli [12]): 16 µg/mL (≈ 31.4 µM) | MIC90 (Escherichia coli [12]): 28.6 µg/mL (≈ 56.1 µM) | MIC50 (Escherichia coli [13]): 64 µg/mL (≈ 126 µM) | MIC90 (Escherichia coli [13]): 121 µg/mL (≈ 237 µM) | MIC50 (Escherichia coli [14]): 32 µg/mL (≈ 62.8 µM) | MIC90 (Escherichia coli [14]): 55.3 µg/mL (≈ 109 µM) | MIC50 (Escherichia coli [15]): 16 µg/mL (≈ 31.4 µM) | MIC90 (Escherichia coli [15]): 28.8 µg/mL (≈ 56.5 µM) | MIC50 (Escherichia coli [16]): 32 µg/mL (≈ 62.8 µM) | MIC90 (Escherichia coli [16]): 60.2 µg/mL (≈ 118 µM) | MIC50 (Escherichia coli [17]): 64 µg/mL (≈ 126 µM) | MIC90 (Escherichia coli [17]): 123 µg/mL (≈ 241 µM) | MIC50 (Escherichia coli [18]): 32 µg/mL (≈ 62.8 µM) | MIC90 (Escherichia coli [18]): 61.6 µg/mL (≈ 121 µM) | MIC50 (Escherichia coli [19]): 16 µg/mL (≈ 31.4 µM) | MIC90 (Escherichia coli [19]): 30.4 µg/mL (≈ 59.6 µM) | MBC (Escherichia coli [20]): 64 µg/mL (≈ 126 µM) | MBC (Escherichia coli [21]): 32 µg/mL (≈ 62.8 µM) | MBC (Escherichia coli [22]): 32 µg/mL (≈ 62.8 µM) | MBC (Escherichia coli [23]): 32 µg/mL (≈ 62.8 µM) | MIC50 (Escherichia coli [24]): 32 µg/mL (≈ 62.8 µM) | MIC90 (Escherichia coli [24]): 60.6 µg/mL (≈ 119 µM) | MIC50 (Escherichia coli [25]): 16 µg/mL (≈ 31.4 µM) | MIC90 (Escherichia coli [25]): 30.6 µg/mL (≈ 60 µM) | MIC50 (Escherichia coli [26]): 32 µg/mL (≈ 62.8 µM) | MIC90 (Escherichia coli [26]): 60.6 µg/mL (≈ 119 µM) | MBC (Escherichia coli [27]): 16 µg/mL (≈ 31.4 µM) | MBC (Escherichia coli [28]): 32 µg/mL (≈ 62.8 µM) | MIC50 (Escherichia coli [29]): 16 µg/mL (≈ 31.4 µM) | MIC90 (Escherichia coli [29]): 29.4 µg/mL (≈ 57.7 µM) | MIC50 (Escherichia coli [30]): 16 µg/mL (≈ 31.4 µM) | MIC90 (Escherichia coli [30]): 30.6 µg/mL (≈ 60 µM) | MIC50 (Escherichia coli [31]): 32 µg/mL (≈ 62.8 µM) | MIC90 (Escherichia coli [31]): 61.4 µg/mL (≈ 120 µM) | MIC50 (Escherichia coli [32]): 16 µg/mL (≈ 31.4 µM) | MIC90 (Escherichia coli [32]): 27.6 µg/mL (≈ 54.2 µM)
